Experimental data taken from ChEMBL document CHEMBL3580554, “Design, synthesis, and anticonvulsant activity of new hybrid compounds derived from 2-(2,5-dioxopyrrolidin-1-yl)propanamides and 2-(2,5-dioxopyrrolidin-1-yl)butanamides” (J Med Chem, 2015).

Tests used:
[1] = Toxicity in ip dosed Swiss mouse assessed as induction of motor performance impairment measured within 60 seconds measured at 1 hr of time to peak effect by Chimney test; format: organism-based; details: in vivo
How it was run: (§1)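 Neurotoxicity (TD50) estimated in mice i.p. by chimney test for motor coordination impairment; protective index calculated as TD50/ED50 for each seizure model.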

[2] = Protective index, ratio of neurotoxic TD50 in Swiss mouse by Chimney test to anticonvulsant ED50 in Swiss mouse measured at 1 hr of time to peak effect by 6 Hz test by 6 Hz psychomotor seizure test; format: toxicity; details: in vivo, read-out: Ratio TD50/ED50; how it was run: as §1
Mus musculus [3] = experiment: Anticonvulsant activity in ip dosed Swiss mouse assessed as protection against seizures measured at 1 hr of time to peak effect by subcutaneous pentylenetetrazole seizure test; format: functional
Mus musculus [4] = experiment: Anticonvulsant activity in ip dosed Swiss mouse assessed as protection against seizures measured at 1 hr of time to peak effect by 6 Hz test by 6 Hz psychomotor seizure test; format: functional
Mus musculus [5] = experiment: Anticonvulsant activity in ip dosed Swiss mouse assessed as protection against seizures measured at 1 hr of time to peak effect by maximal electroshock test; format: functional
Mus musculus [6] = experiment: Anticonvulsant activity in Swiss mouse model of 6 Hz psychomotor seizure mode assessed as protection against seizures at 100 mg/kg, ip dosed 0.25 hrs before 6 Hz electrical stimulation by 6 Hz test; format: functional
How it was run: (§2)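 Mice were dosed i.p. at a fixed 300 or 100 mg/kg (6 Hz: 100 mg/kg only). Protection was then scored against MES, sc PTZ or 6 Hz seizures at pretreatment times of 0.25, 0.5, 1 and 2 h. Groups were four mice, scored as number protected / number tested. This also gives the time course and time of peak effect.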

Mus musculus [7] = experiment: Anticonvulsant activity in Swiss mouse assessed as protection against seizures at 100 mg/kg, ip dosed 1 hr before pentylenetetrazole challenge by subcutaneous pentylenetetrazole seizure test; format: functional; how it was run: as §2
Mus musculus [8] = experiment: Anticonvulsant activity in Swiss mouse model of 6 Hz psychomotor seizure mode assessed as protection against seizures at 100 mg/kg, ip dosed 0.5 hrs before 6 Hz electrical stimulation by 6 Hz test; format: functional; how it was run: as §2
Mus musculus [9] = experiment: Anticonvulsant activity in Swiss mouse assessed as protection against seizures at 100 mg/kg, ip dosed 0.5 hrs before pentylenetetrazole challenge by subcutaneous pentylenetetrazole seizure test; format: functional; how it was run: as §2
Mus musculus [10] = experiment: Anticonvulsant activity in Swiss mouse assessed as protection against seizures at 100 mg/kg, ip dosed 2 hrs before pentylenetetrazole challenge by subcutaneous pentylenetetrazole seizure test; format: functional; how it was run: as §2
Mus musculus [11] = experiment: Anticonvulsant activity in ip dosed Swiss mouse assessed as protection against seizures measured at 0.5 hrs of time to peak effect by subcutaneous pentylenetetrazole seizure test; format: functional
How it was run: (§3)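 Median effective doses (ED50, mg/kg) were determined i.p. in mice at the time of peak effect in the MES, sc PTZ or 6 Hz tests. Only compounds giving at least 50% protection at 100 mg/kg in that test were taken forward.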

Mus musculus [12] = experiment: Anticonvulsant activity in Swiss mouse assessed as protection against seizures at 300 mg/kg, ip dosed 0.5 hrs before initiation of maximal electroconvulsions by maximal electroshock test; format: functional; how it was run: as §2
[13] = Toxicity in ip dosed Swiss mouse assessed as induction of motor performance impairment measured within 60 seconds measured at 0.5 hrs of time to peak effect by Chimney test; format: organism-based; details: in vivo
How it was run: (§4)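 Neurotoxicity was measured i.p. in mice by the chimney test for motor impairment. It was given as the median neurotoxic dose (TD50, mg/kg) at the time of peak effect.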

Mus musculus [14] = experiment: Anticonvulsant activity in Swiss mouse assessed as protection against seizures at 300 mg/kg, ip dosed 0.25 hrs before pentylenetetrazole challenge by subcutaneous pentylenetetrazole seizure test; format: functional; how it was run: as §2
Mus musculus [15] = experiment: Anticonvulsant activity in Swiss mouse assessed as protection against seizures at 100 mg/kg, ip dosed 0.25 hrs before pentylenetetrazole challenge by subcutaneous pentylenetetrazole seizure test; format: functional; how it was run: as §2
Mus musculus [16] = experiment: Anticonvulsant activity in Swiss mouse model of 6 Hz psychomotor seizure mode assessed as protection against seizures at 100 mg/kg, ip dosed 2 hrs before 6 Hz electrical stimulation by 6 Hz test; format: functional; how it was run: as §2
Mus musculus [17] = experiment: Anticonvulsant activity in Swiss mouse assessed as protection against seizures at 100 mg/kg, ip dosed 0.25 hrs before initiation of maximal electroconvulsions by maximal electroshock test; format: functional; how it was run: as §2
Mus musculus [18] = experiment: Anticonvulsant activity in Swiss mouse model of 6 Hz psychomotor seizure mode assessed as protection against seizures at 100 mg/kg, ip dosed 1 hr before 6 Hz electrical stimulation by 6 Hz test; format: functional; how it was run: as §2
Mus musculus [19] = experiment: Anticonvulsant activity in Swiss mouse assessed as protection against seizures at 300 mg/kg, ip dosed 2 hrs before pentylenetetrazole challenge by subcutaneous pentylenetetrazole seizure test; format: functional; how it was run: as §2
Mus musculus [20] = organism: Mus musculus; experiment: Protective index, ratio of neurotoxic TD50 in Swiss mouse by Chimney test to anticonvulsant ED50 in Swiss mouse measured at 0.5 hrs of time to peak effect by 6 Hz test by 6 Hz psychomotor seizure test; format: functional
How it was run: (§5)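 Protective index was calculated as TD50 (chimney test, mouse, i.p.) divided by ED50 from the matching MES, sc PTZ or 6 Hz test, both taken at the time of peak effect.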

Mus musculus [21] = experiment: Anticonvulsant activity in Swiss mouse assessed as protection against seizures at 100 mg/kg, ip dosed 0.5 hrs before initiation of maximal electroconvulsions by maximal electroshock test; format: functional; how it was run: as §2
Mus musculus [22] = experiment: Anticonvulsant activity in Swiss mouse assessed as protection against seizures at 300 mg/kg, ip dosed 2 hrs before initiation of maximal electroconvulsions by maximal electroshock test; format: functional; how it was run: as §2
Mus musculus [23] = experiment: Anticonvulsant activity in Swiss mouse assessed as protection against seizures at 300 mg/kg, ip dosed 1 hr before initiation of maximal electroconvulsions by maximal electroshock test; format: functional; how it was run: as §2
Mus musculus [24] = experiment: Anticonvulsant activity in Swiss mouse assessed as protection against seizures at 100 mg/kg, ip dosed 1 hr before initiation of maximal electroconvulsions by maximal electroshock test; format: functional; how it was run: as §2
Mus musculus [25] = experiment: Anticonvulsant activity in Swiss mouse assessed as protection against seizures at 100 mg/kg, ip dosed 2 hrs before initiation of maximal electroconvulsions by maximal electroshock test; format: functional; how it was run: as §2
Mus musculus [26] = experiment: Anticonvulsant activity in Swiss mouse assessed as protection against seizures at 300 mg/kg, ip dosed 0.5 hrs before pentylenetetrazole challenge by subcutaneous pentylenetetrazole seizure test; format: functional; how it was run: as §2
Mus musculus [27] = experiment: Anticonvulsant activity in ip dosed Swiss mouse assessed as protection against seizures measured at 0.5 hrs of time to peak effect by 6 Hz test by 6 Hz psychomotor seizure test; format: functional; how it was run: as §3
Mus musculus [28] = experiment: Anticonvulsant activity in ip dosed Swiss mouse assessed as protection against seizures measured at 0.5 hrs of time to peak effect by maximal electroshock test; format: functional; how it was run: as §3
Mus musculus [29] = experiment: Protective index, ratio of neurotoxic TD50 in Swiss mouse by Chimney test to anticonvulsant ED50 in Swiss mouse measured at 0.5 hrs of time to peak effect by subcutaneous pentylenetetrazole seizure test; format: functional; how it was run: as §5
Mus musculus [30] = experiment: Anticonvulsant activity in Swiss mouse assessed as protection against seizures at 300 mg/kg, ip dosed 0.25 hrs before initiation of maximal electroconvulsions by maximal electroshock test; format: functional; how it was run: as §2
Mus musculus [31] = organism: Mus musculus; experiment: Protective index, ratio of neurotoxic TD50 in Swiss mouse by Chimney test to anticonvulsant ED50 in Swiss mouse measured at 0.5 hrs of time to peak effect by maximal electroshock test; how it was run: as §5
Mus musculus [32] = experiment: Anticonvulsant activity in Swiss mouse assessed as protection against seizures at 300 mg/kg, ip dosed 1 hr before pentylenetetrazole challenge by subcutaneous pentylenetetrazole seizure test; format: functional; how it was run: as §2
Mus musculus [33] = experiment: Anticonvulsant activity in ip dosed Swiss mouse assessed as protection against seizures measured at 0.25 hrs of time to peak effect by 6 Hz test by 6 Hz psychomotor seizure test; format: functional; how it was run: as §3
Mus musculus [34] = experiment: Anticonvulsant activity in ip dosed Swiss mouse assessed as protection against seizures measured at 0.25 hrs of time to peak effect by subcutaneous pentylenetetrazole seizure test; format: functional; how it was run: as §3
Mus musculus [35] = experiment: Protective index, ratio of neurotoxic TD50 in Swiss mouse by Chimney test to anticonvulsant ED50 in Swiss mouse measured at 0.25 hrs of time to peak effect by subcutaneous pentylenetetrazole seizure test; format: functional; how it was run: as §5
Mus musculus [36] = organism: Mus musculus; experiment: Protective index, ratio of neurotoxic TD50 in Swiss mouse by Chimney test to anticonvulsant ED50 in Swiss mouse measured at 0.25 hrs of time to peak effect by 6 Hz test by 6 Hz psychomotor seizure test; format: functional; how it was run: as §5
Mus musculus [37] = organism: Mus musculus; experiment: Protective index, ratio of neurotoxic TD50 in Swiss mouse by Chimney test to anticonvulsant ED50 in Swiss mouse measured at 0.25 hrs of time to peak effect by maximal electroshock test; how it was run: as §5
Mus musculus [38] = experiment: Anticonvulsant activity in ip dosed Swiss mouse assessed as protection against seizures measured at 0.25 hrs of time to peak effect by maximal electroshock test; format: functional; how it was run: as §3
[39] = Toxicity in ip dosed Swiss mouse assessed as induction of motor performance impairment measured within 60 seconds measured at 0.25 hrs of time to peak effect by Chimney test; format: organism-based; details: in vivo; how it was run: as §4

| Structure (SMILES) | Activity (Mus musculus [6]) | Activity (Mus musculus [7]) | Activity (Mus musculus [8]) | Activity (Mus musculus [9]) | Activity (Mus musculus [10]) | Activity (Mus musculus [12]) | Activity (Mus musculus [14]) | Activity (Mus musculus [15]) | Activity (Mus musculus [16]) | Activity (Mus musculus [17]) | Activity (Mus musculus [18]) | Activity (Mus musculus [19]) | Activity (Mus musculus [21]) | Activity (Mus musculus [22]) | Activity (Mus musculus [23]) | Activity (Mus musculus [24]) | Activity (Mus musculus [25]) | Activity (Mus musculus [26]) | Activity (Mus musculus [30]) | Activity (Mus musculus [32]) | also measured |
| --- | --- | --- | --- | --- | --- | --- | --- | --- | --- | --- | --- | --- | --- | --- | --- | --- | --- | --- | --- | --- | --- |
| CC[C@@H](C(N)=O)N1CCCC1=O |  |  |  |  |  |  |  |  |  |  |  |  |  |  |  |  |  |  |  |  | TD50 at 1 h [1]: > 500 mg/kg; selectivity ratio at 1 h [2]: > 33.8; ED50 (Mus musculus [3]): > 500 mg/kg; ED50 (Mus musculus [4]): 14.8 mg/kg; ED50 (Mus musculus [5]): > 500 mg/kg |
| CC(C(=O)N1CCN(c2cccc(Cl)c2)CC1)N1C(=O)CCC1=O (racemic) | 100% | 50% | 100% | 75% | 25% | 100% | 75% | 50% | 25% | 50% | 75% | 75% | 75% | 50% | 75% | 50% | 0% | 75% | 75% | 75% | ED50 (Mus musculus [11]): 69.6 mg/kg; TD50 at 0.5 h [13]: 202 mg/kg; Ratio TD50/ED50 (Mus musculus [20]): 4; ED50 (Mus musculus [27]): 50.4 mg/kg; ED50 (Mus musculus [28]): 119 mg/kg; Ratio TD50/ED50 (Mus musculus [29]): 2.9; Ratio TD50/ED50 (Mus musculus [31]): 1.69 |
| CC(C(=O)N1CCN(c2ccccc2C(F)(F)F)CC1)N1C(=O)CCC1=O (racemic) | 100% | 25% | 25% | 75% | 0% | 100% | 100% | 100% | 0% | 100% | 0% | 50% | 25% | 75% | 75% | 25% | 0% | 100% | 100% | 75% | ED50 (Mus musculus [33]): 74.2 mg/kg; ED50 (Mus musculus [34]): 87.1 mg/kg; Ratio TD50/ED50 (Mus musculus [35]): 1.71; Ratio TD50/ED50 (Mus musculus [36]): 2.01; Ratio TD50/ED50 (Mus musculus [37]): 1.97; ED50 (Mus musculus [38]): 75.5 mg/kg; TD50 at 0.25 h [39]: 149 mg/kg |
